In experiment [1] the target is T1, Alpha-1A adrenergic receptor (Homo sapiens, UniProt P35348).
T1 sequence (P35348 whole entry): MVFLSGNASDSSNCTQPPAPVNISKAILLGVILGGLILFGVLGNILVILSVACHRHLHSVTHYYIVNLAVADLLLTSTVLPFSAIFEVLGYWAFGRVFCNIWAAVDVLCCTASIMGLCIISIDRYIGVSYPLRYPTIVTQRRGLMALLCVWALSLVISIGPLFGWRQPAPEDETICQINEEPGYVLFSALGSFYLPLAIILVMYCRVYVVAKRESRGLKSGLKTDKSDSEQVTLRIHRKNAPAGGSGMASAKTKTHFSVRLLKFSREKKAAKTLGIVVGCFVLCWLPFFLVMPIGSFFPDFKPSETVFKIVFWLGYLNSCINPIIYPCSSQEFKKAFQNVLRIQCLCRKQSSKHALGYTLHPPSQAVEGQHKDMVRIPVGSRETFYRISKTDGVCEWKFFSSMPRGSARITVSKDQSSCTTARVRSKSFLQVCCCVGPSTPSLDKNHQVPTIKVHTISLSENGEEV
Briefly: Displacement of [3H]prazosin from human cloned Alpha-1A adrenergic receptor. A digest of the protocol: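 CHO cells stably transfected with each human α1 subtype; 30 μg membrane protein in 50 mM Tris-HCl pH 7.4 with 0.1–0.4 nM [3H]prazosin, 30 min at 25 °C. Competitors 1 pM–10 μM. Nonspecific binding defined with 10 μM phentolamine. Filtration, scintillation counting. Ki by Cheng–Prusoff; 2–3 experiments in triplicate.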

Experiment [2] deals with T2, 5-hydroxytryptamine receptor 1A (Homo sapiens, UniProt P08908).
T2 sequence (P08908 whole entry): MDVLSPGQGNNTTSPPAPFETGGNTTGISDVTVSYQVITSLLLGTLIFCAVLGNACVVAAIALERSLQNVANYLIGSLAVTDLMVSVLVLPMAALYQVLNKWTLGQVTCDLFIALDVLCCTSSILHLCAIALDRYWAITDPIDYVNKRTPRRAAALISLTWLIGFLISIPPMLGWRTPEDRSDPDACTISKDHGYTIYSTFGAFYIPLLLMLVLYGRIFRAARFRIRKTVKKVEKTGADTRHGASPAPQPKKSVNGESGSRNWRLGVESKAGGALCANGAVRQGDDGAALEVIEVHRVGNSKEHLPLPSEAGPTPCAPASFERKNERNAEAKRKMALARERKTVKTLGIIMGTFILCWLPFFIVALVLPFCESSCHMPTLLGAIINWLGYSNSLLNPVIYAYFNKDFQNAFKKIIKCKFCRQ
In words: Displacement of [3H]8-hydroxy-2-(di-n-propylamino)tetralin from human 5-hydroxytryptamine 1A receptor. A digest of the protocol:
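Membranes of HeLa cells stably transfected with human 5-HT1A (genomic clone G-21), in 50 mM Tris-HCl pH 7.4, 2.5 mM MgCl2, 10 μM pargiline. […] Nonspecific binding defined with 10 μM 5-HT. Filtration, scintillation counting. Ki by Cheng–Prusoff; 2–3 experiments in triplicate.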

The target in experiment [3] is T3, Adrenergic receptor alpha-2 (Rattus norvegicus, UniProt P22086+P19328+P22909).
T3 sequence (P22086 whole entry): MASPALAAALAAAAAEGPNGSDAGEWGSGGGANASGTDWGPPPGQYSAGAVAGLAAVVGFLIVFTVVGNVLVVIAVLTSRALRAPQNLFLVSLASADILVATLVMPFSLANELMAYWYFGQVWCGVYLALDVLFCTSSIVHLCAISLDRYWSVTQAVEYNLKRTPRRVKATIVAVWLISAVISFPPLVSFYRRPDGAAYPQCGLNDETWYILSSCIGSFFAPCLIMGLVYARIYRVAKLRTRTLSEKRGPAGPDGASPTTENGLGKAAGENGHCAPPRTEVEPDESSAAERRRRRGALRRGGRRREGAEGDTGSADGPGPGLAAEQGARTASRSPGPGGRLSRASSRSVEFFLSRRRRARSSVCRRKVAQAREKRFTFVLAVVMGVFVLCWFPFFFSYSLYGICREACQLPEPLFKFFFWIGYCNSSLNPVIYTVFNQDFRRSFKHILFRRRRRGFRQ
T3 sequence (P19328 whole entry): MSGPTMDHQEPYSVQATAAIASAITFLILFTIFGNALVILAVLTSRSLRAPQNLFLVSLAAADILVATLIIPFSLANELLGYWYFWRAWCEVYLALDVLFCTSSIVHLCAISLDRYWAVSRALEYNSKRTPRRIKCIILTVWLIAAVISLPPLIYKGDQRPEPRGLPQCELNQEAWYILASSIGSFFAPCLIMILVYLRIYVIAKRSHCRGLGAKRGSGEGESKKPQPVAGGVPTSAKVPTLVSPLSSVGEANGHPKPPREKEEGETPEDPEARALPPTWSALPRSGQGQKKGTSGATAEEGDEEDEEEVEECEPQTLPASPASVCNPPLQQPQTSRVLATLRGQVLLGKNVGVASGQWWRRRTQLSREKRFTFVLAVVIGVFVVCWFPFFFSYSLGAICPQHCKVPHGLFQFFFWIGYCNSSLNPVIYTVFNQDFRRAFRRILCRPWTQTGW
T3 sequence (P22909 whole entry): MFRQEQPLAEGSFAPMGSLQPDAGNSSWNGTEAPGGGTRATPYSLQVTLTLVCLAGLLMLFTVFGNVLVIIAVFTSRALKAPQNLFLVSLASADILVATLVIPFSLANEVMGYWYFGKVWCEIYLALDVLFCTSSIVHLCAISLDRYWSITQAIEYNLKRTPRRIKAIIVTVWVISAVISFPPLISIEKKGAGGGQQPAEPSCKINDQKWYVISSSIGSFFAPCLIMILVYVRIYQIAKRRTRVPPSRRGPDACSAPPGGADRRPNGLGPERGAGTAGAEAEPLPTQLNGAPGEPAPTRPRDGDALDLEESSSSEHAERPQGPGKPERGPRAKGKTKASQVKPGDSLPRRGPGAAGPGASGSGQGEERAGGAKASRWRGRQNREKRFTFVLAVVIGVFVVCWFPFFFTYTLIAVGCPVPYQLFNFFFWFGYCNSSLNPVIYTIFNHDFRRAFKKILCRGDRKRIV
Briefly: Displacement of [3H]rauwolscine from rat brain Alpha-2 adrenergic receptor. A digest of the protocol:
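Rat cerebral cortex membranes (male Sprague–Dawley) were washed in Tris-HCl pH 7.4 and resuspended with 10 μM pargiline and 0.1% ascorbic acid. They were incubated 30 min at 25 °C with 0.5–1.5 nM [3H]rauwolscine. Nonspecific binding was taken with 10 μM phentolamine. Filtration and scintillation counting followed, and Ki was obtained by Cheng–Prusoff.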
Background: Loss of bound radioactivity is the signal in a displacement assay; it reports binding, not function.

We go through four molecules from ChEMBL document CHEMBL1132183 (J Med Chem, 1999).

A word on the Ki: it is a dissociation constant, usually derived from enzyme kinetics or from competition with a known ligand. Higher therefore signals lower affinity.

Structures are written as SMILES.

`O[C@@H]1[C@H](NC[C@H]2COc3ccccc3O2)CC[C@H]1Oc1ccccc1`: the Ki in experiment [1] is 0.0363 µM; in experiment [2] it was 0.0055 µM. In experiment [3], the “Log Ki” value is -6.05.
Take `O[C@H]1[C@@H](NC[C@H]2COc3ccccc3O2)CC[C@@H]1Oc1ccccc1`: the Ki in experiment [1] is 0.389 µM; in experiment [2] it was 0.000832 µM. Also, in experiment [3], the “Log Ki” value is given as -6.23.
As to `O[C@@H]1[C@H](NC[C@@H]2COc3ccccc3O2)CC[C@H]1Oc1ccccc1`, the Ki was 0.0776 µM in experiment [1] and 0.0224 µM in experiment [2]. In addition, the “Log Ki” value in experiment [3] is given as -6.27.
Taken in the same sequence, the figures for `O[C@H]1[C@@H](NC[C@@H]2COc3ccccc3O2)CC[C@@H]1Oc1ccccc1` were 0.955 µM, 0.00372 µM and -6.21.
